Most compounds without a hit are left out; they make up all but 2.1% or so of the library.
PKA-R1A activ = activators of PKA-R1A complex; P00514+P68181; PKA-R1A dissociation, Cy5-IP20 fluorescence polarization; scaled: DMSO 0%, 113 µM cGMP 100%; activation, % at 11.4 µM; actives 0.083% (n = 340,000);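 active = percent activation above the mean of all tested compounds plus 3 SD, cut at about 19% in these data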;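 note: higher means more PKAc released from R1A so a rise in polarization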
CDK5 p35 inh = CDK5/p35 (human) kinase inhibition | AID 488839 | actives 0.01% (n = 330,000) | Recombinant CDK5/p35, ADP-Glo luminescence, 60 min | Q00535+Q15078 | inhibition, % at 10 µM;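 active = highest replicate inhibition of at least 50% and at least 75% of replicates reaching 50%; inconclusive = only one of the two criteria met; inactive = both criteria failed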;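 note: plate controls were DMSO neutral control for no effect and GW8510 at 10 µM for full effect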
PKA-R2B activ = activates the human PKA-R2B holoenzyme complex. P22694+P31323. PKA-R2B holoenzyme dissociation, Cy5-IP20 fluorescence polarization; R2B truncated from residue 108, S112A mutant; 0% DMSO only, 100% 113 µM cGMP. activation, % at 11.4 µM. actives 0.079% (n = 340,000). AID 504700;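 active = activation above a cutoff set at the mean over all compounds plus 3 SD, cut at about 18% in these data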;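 note: higher means more holoenzyme dissociation and a rise in polarization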
SR-BI HDL uptake = mouse SR-BI HDL lipid transfer inhibition; actives 0.96% (n = 320,000); ldlA[mSR-BI] CHO cells, DiI-HDL uptake fluorescence, 3 h; Q61009; inhibition, % at 12.5 µM;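 active = mean replicate inhibition of at least 70% and a set share of replicates each scoring 70 or more; inconclusive = meets just one of the two criteria; inactive = fails both criteria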;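 note: 0% = median of neutral control wells and 100% = median of positive control wells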
SR-BI DiI-HDL act = activators of SR-BI mediated HDL lipid uptake; CHO ldlA[mSR-BI] cells, DiI-HDL uptake fluorescence, 3 h; 100 = double the neutral-control signal; activation, % at 12.5 µM; actives 0.096% (n = 320,000); AID 504775;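 active = mean replicate activation of at least 60% and every replicate at or above 60%; inconclusive = mean or all-replicate condition met, but not both; inactive = mean below 60% and not all replicates reaching 60%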;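 note: 0% = median plate neutral-control signal and 100% = twice that signal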
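Test system: SR-BI-overexpressing, LDLR-lacking CHO cells; Also added: labelled HDL, 10 µg/mL; Measured by: bottom-read cell fluorescence after medium removal, ex 550/em 595 nm; Timing: 3 h uptake period with compound, 37 °C; Buffer or medium: F12, 0.5% BSA, 25 mM HEPES; Doses: single compound concentration, delivered by pin transfer.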
dFosB act-1 = activators of mouse delta FosB homodimer. P13346. purified delta FosB, TAMRA-CDK5 oligo fluorescence polarization; percent of positive-control signal above neutral wells. activation, % at 25 µM. actives 0.99% (n = 340,000). AID 493131;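 active = mean activation above about 17%, with every replicate also reaching it, limit read from the data, passing the limit was not always enough; inconclusive = only one of the two conditions met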
Target sequence (P13346 whole entry, looked up): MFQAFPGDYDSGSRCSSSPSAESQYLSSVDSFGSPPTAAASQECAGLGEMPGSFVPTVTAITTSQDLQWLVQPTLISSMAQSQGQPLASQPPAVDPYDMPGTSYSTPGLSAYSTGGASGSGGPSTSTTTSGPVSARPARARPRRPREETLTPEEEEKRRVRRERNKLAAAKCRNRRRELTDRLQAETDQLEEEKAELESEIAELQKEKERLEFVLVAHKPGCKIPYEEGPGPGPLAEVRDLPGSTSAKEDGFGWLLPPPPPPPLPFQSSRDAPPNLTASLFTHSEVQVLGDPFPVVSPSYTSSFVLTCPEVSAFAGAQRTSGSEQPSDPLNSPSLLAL
dFosB act-2 = enhances mouse delta FosB homodimer binding to DNA; activation, % at 24.9 µM; shares compounds with dFosB act-1; 2,400 tested, under 10 active; purified delta FosB, TAMRA-CDK5 oligo fluorescence polarization; normalised: neutral wells 0, positive control 100;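 active = highest replicate activation at or above 34% and every replicate reaching that threshold; inconclusive = meets only one of the two criteria; inactive = meets neither criterion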;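 note: higher polarization means more probe DNA bound by delta FosB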
An asterisk follows results filed as active; ? = inconclusive; . = no result shown.

SMILES	PKA-R1A activ	CDK5 p35 inh	PKA-R2B activ	SR-BI HDL uptake	SR-BI DiI-HDL act	dFosB act-1	dFosB act-2
COc1cccc(C(=O)Nc2nc(-c3ccc(S(=O)(=O)N4CCOCC4)cc3)cs2)c1	-8	0	-8	65	-65	?	.
O=C(NNC(=O)c1ccccc1-c1ccccc1C(=O)O)c1ccccc1	12	1	5	-9	9	0	.
CCOC(=O)/C=C/[C@H]1CCc2cccc(C)c2O1	8	0	8	-16	16	-6	.
Cc1nnc(N2CCCC(C(=O)NCc3ccccc3F)C2)c2nn(-c3ccccc3)c(C)c12 (configuration not stated)	-3	-3	-2	1	-1	-4	.
O=C(Cn1nnc(-c2ccc(CN3CCOCC3)cc2)n1)Nc1nc(-c2ccccc2)cs1	-5	-2	-6	22	-22	25*	-4
COc1cc(C(=O)N/N=C/c2ccc(OC(=O)c3ccccc3Cl)c(OC)c2)ccc1O	-17	-1	-16	67	-67	25*	2
COc1cc(OC)cc(C(=O)NNC(=O)c2ccc(S(=O)(=O)N(C)c3ccccc3OC)cc2)c1	-4	1	2	44	-44	-5	.
Nc1nc(N)c2c(ccc3nccc32)[nH]1	4	3	-17	-7	7	36*	-7
O=c1cc(CSc2nnnn2-c2ccccc2)nc(Nc2ccc(F)cc2)[nH]1	7	3	13	15	-15	26*	-7
C=CC(=O)Nc1cccc(CN2C(=O)N(c3cc(OC)cc(OC)c3)Cc3cnc(NCCCCN(CC)CC)nc32)c1	0	-2	1	-16	16	36*	?
CNc1c(NS(=O)(=O)c2ccc(OC)c(Cl)c2)c(=O)oc2ccccc12	2	-1	9	1	-1	65*	2
O=C(CC1(CC(=O)N2CCOCC2)CCCC1)Nc1ccccc1	6	0	-4	-2	2	0	.
COc1ccc2oc(C(=O)OCC(=O)Nc3cc(S(=O)(=O)N4CCOCC4)ccc3C)c(C)c2c1	-7	0	-8	43	-43	38*	3
COc1ccc(Cn2c(CCC(=O)Nc3ccc(C)c(C)c3)nc3cccnc32)cc1	0	0	-6	25	-25	18*	-8
CCOc1ccc(CC(=O)Nc2c(C(=O)Nc3ccccc3)oc3ccccc23)cc1OCC	-8	2	2	28	-28	27*	2
Cc1cccc(NC(=O)C2(C)CC3c4ccccc4C2c2ccccc23)c1 (configuration not stated)	-1	-2	-10	1	-1	29*	5
CN(C)S(=O)(=O)c1ccc(NC(=O)CSc2nnc(-c3ccco3)n2N)cc1	-6	-1	-12	-20	20	1	.
O=C(c1ccc(F)cc1)n1c(NCc2ccccc2)n[nH]c1=S	-4	1	7	-2	2	35*	-2
CN(CC(=O)Nc1ccc(Cl)cc1)S(=O)(=O)c1ccc2c(c1)n(C)c(=O)c(=O)n2C	-4	-1	4	-9	9	12	.
CC(OC(=O)c1ccc2c(c1)OCO2)C(=O)NC1CCCCC1 (configuration not stated)	-9	.	6	.	.	.	.
COc1ccc(CC(=O)Nc2ccc(-c3nnc(-c4ccccc4)o3)cc2)cc1OC	-10	-1	3	25	-25	120*	-7
COc1ccc(Nc2nc(OC)nc(OC)n2)cc1	-5	0	-10	.	.	-1	.
O=c1cc(NCc2ccc3c(c2)OCO3)[nH]c(=O)n1-c1ccc(Cl)cc1	-13	0	0	-5	5	20*	2
CN(Cc1c(F)cccc1Cl)C(=O)c1ccc2ccccc2n1	-3	-2	10	.	.	-5	.
N#Cc1c(-c2ccccc2F)cc(C2CC2)nc1SCC(=O)c1cccs1	8	-1	-5	28	-28	0	.
SMILES	PKA-R1A activ	CDK5 p35 inh	PKA-R2B activ	SR-BI HDL uptake	SR-BI DiI-HDL act	dFosB act-1	dFosB act-2
COc1ccc(C2C(C#N)=C(N)Oc3cc(O)ccc32)cc1OC (configuration not stated)	2	2	-11	-28	28	-1	.
CN(Cc1ccccc1)C1CCNCC1	4	0	1	-14	14	6	.
Cc1ccccc1N(C(=O)c1snc(C(N)=O)c1N)C(C(=O)NC1CCCCC1)c1ccc(O)cc1 (configuration not stated)	-1	-1	-6	.	.	5	.
O=C(NCCN1C(=O)S/C(=C\c2ccc(Cl)c([N+](=O)[O-])c2)C1=O)C1=COCCO1	-13	-1	-6	-15	15	-5	.
CCN(CCN(C)C)C(=O)C1CCN(S(=O)(=O)c2c(C)noc2/C=C/c2ccccc2F)CC1	-6	.	2	25	-25	-1	.
OC1CCCC1	-14	-2	5	-6	6	0	.
Cc1ccc(NCc2nnc(SCC(=O)c3ccc4c(c3)OCCO4)o2)c(C)c1	-7	1	-6	26	-26	29*	2
CC(C)[C@H](NC(=O)N1c2ccccc2NC(=O)[C@@H]1C(C)C)C(=O)N1CCC(C(=O)O)CC1	2	1	-14	-12	12	4	.
Cc1nnc(N2CCCC(C(=O)NCc3cccc(F)c3)C2)c2nn(-c3ccccc3)c(C)c12 (configuration not stated)	1	0	10	13	-13	-20	.
COC(=O)c1ccc(Nc2ncnc3c2cnn3-c2cccc(C)c2)cc1	2	-1	-2	16	-16	45*	-2
Cc1ccc(S(=O)(=O)N2CCOCC2)cc1NC(=O)CSCc1c(C)noc1C	-1	0	3	-6	6	2	.
Cc1ccc(NC(=O)CCC(=O)NNC(=O)COc2cccc3ccccc23)c(C)c1	-2	-2	12	31	-31	33*	5
CCOC(=O)C1(Cc2ccccc2C)CCCN(S(=O)(=O)CC)C1 (configuration not stated)	-3	-1	-4	32	-32	7	.

Assay outcomes: PubChem, several laboratories
